According to ChEMBL document CHEMBL3769367, “Orexin Receptor Antagonists: New Therapeutic Agents for the Treatment of Insomnia” (J Med Chem, 2016):

Tests used:
[1] = species on record: Homo sapiens; assay: (§1) Apparent half life of the compound in human; type: ADME, organism-based; conditions: in vivo
[2] = system: Rattus norvegicus; assay: Effect on sleep parameter in po dosed rat by EEG analysis; type: functional
[3] = biological target: T1, Orexin/Hypocretin receptor type 1 (Homo sapiens, UniProt O43613); assay: Antagonist activity at human OX1R expressed in CHO cell membranes assessed as inhibition of orexin-A-induced intracellular calcium release after 120 mins; type: functional, cell-based
T1 sequence (O43613 whole entry): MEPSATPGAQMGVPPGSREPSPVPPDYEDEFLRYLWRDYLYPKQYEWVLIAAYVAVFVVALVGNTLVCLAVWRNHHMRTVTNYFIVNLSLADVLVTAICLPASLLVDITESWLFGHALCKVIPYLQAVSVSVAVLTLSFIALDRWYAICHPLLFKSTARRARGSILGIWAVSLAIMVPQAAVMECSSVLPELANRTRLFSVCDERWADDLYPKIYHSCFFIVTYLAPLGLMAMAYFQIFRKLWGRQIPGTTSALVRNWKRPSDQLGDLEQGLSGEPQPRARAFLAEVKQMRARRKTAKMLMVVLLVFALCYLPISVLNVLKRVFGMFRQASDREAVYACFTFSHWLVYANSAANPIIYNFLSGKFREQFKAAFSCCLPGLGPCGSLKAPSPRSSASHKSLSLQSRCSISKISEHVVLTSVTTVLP

[4] = Plasma protein binding in human; type: ADME, cell-free; conditions: read-out: PPB (converted)
[5] = biological target: T1, Orexin/Hypocretin receptor type 1; assay: Binding affinity to OX1R (unknown origin)
[6] = Plasma protein binding in rat; type: ADME, cell-free; conditions: read-out: PPB (converted)
[7] = Plasma protein binding in dog; type: ADME, cell-free, Canis lupus familiaris; conditions: read-out: PPB (converted)
[8] = species on record: Rattus norvegicus; assay: Receptor occupancy at OX2R in rat brain assessed as drug level in plasma; type: functional
[9] = Clearance in iv dosed rat; type: ADME, organism-based; conditions: in vivo
[10] = Half life in iv dosed rat; type: ADME, organism-based; conditions: in vivo
[11] = Clearance in iv dosed dog; type: ADME, organism-based, Canis lupus familiaris; conditions: in vivo
[12] = Half life in iv dosed dog; type: ADME, organism-based, Canis lupus familiaris; conditions: in vivo
[13] = Oral bioavailability in rat; type: ADME, organism-based; conditions: in vivo
[14] = Oral bioavailability in dog; type: ADME, organism-based, Canis lupus familiaris; conditions: in vivo
[15] = system: Canis familiaris; assay: Effect on sleep parameter in po dosed dog by EEG analysis; type: functional, Canis lupus familiaris
[16] = biological target: T2, Orexin receptor type 2 (Homo sapiens, UniProt O43614); assay: Antagonist activity at human OX2R expressed in CHO cell membranes assessed as inhibition of orexin-A-induced intracellular calcium release after 120 mins; type: functional, cell-based
T2 sequence (O43614 whole entry): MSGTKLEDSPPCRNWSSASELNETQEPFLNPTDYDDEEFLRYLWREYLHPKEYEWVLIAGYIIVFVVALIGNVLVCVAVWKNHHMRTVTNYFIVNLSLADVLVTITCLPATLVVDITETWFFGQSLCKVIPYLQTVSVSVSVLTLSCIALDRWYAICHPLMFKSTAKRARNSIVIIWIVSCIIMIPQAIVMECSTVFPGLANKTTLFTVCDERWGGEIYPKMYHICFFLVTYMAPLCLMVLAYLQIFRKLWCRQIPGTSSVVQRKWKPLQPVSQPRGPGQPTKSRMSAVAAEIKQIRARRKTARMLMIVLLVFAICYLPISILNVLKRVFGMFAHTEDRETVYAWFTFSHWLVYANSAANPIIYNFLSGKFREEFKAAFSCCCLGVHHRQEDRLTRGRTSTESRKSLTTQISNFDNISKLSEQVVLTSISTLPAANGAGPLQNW

[17] = Ratio of drug level in CSF to plasma in rat; type: ADME, cell-free
[18] = Ratio of drug level in brain to plasma in rat; type: ADME, cell-free; conditions: read-out: BPR
[19] = system: Plasma; assay: Drug metabolism in human plasma assessed as 2-(((S)-1-(5-(4-fluorophenyl)-2-methylthiazole-4-carbonyl)piperidin-2-yl)methyl)-3,5-dihydroxy-3,4-dihydroisoquinolin-1(2H)-one formation at 30 mg, po by LSC analysis; type: ADME, organism-based; conditions: in vivo
Summary of the method: (§2)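 Eight healthy subjects received a single 30 mg oral dose of radiolabeled compound. Plasma extracts were profiled for metabolites, each expressed as a percentage of the radioactive dose.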

[20] = as §1; type: ADME, organism-based; conditions: in vivo, read-out: t1/2(app) (converted)
[21] = system: Plasma; assay: Drug metabolism in human plasma assessed as (S)-2-(2-((1-(5-(4-fluorophenyl)-2-methylthiazole-4-carbonyl)piperidin-2-yl)methylcarbamoyl)-6-hydroxyphenyl)acetic acid formation at 30 mg, po by LSC analysis; type: ADME, organism-based; conditions: in vivo; summary of the method: as §2
[22] = system: Homo sapiens; assay: Effect on sleep parameter in insomnia patient assessed as sleep efficiency at 10 mg, po administered two consecutive nights 90 mins prior to sleep by polysomnography; type: functional
[23] = system: Homo sapiens; assay: Effect on sleep parameter in insomnia patient assessed as latency to persistent sleep time at 10 mg, po administered two consecutive nights 90 mins prior to sleep by polysomnography; type: functional
[24] = system: Homo sapiens; assay: Effect on sleep parameter in insomnia patient assessed as wake after sleep onset time at 10 mg, po administered two consecutive nights 90 mins prior to sleep by polysomnography; type: functional
[25] = system: Homo sapiens; assay: Effect on sleep parameter in insomnia patient assessed as total sleep time at 10 mg, po administered two consecutive nights 90 mins prior to sleep by polysomnography; type: functional
[26] = system: Homo sapiens; assay: Effect on sleep parameter in insomnia patient assessed as sleep efficiency at 30 mg, po administered two consecutive nights 90 mins prior to sleep by polysomnography; type: functional
[27] = system: Homo sapiens; assay: Effect on sleep parameter in insomnia patient assessed as latency to persistent sleep time at 30 mg, po administered two consecutive nights 90 mins prior to sleep by polysomnography; type: functional
[28] = system: Homo sapiens; assay: Effect on sleep parameter in insomnia patient assessed as wake after sleep onset time at 30 mg, po administered two consecutive nights 90 mins prior to sleep by polysomnography; type: functional
[29] = system: Homo sapiens; assay: Effect on sleep parameter in insomnia patient assessed as total sleep time at 30 mg, po administered two consecutive nights 90 mins prior to sleep by polysomnography; type: functional
[30] = system: Homo sapiens; assay: Effect on sleep parameter in insomnia patient assessed as sleep efficiency at 60 mg, po administered two consecutive nights 90 mins prior to sleep by polysomnography; type: functional
[31] = system: Homo sapiens; assay: Effect on sleep parameter in insomnia patient assessed as latency to persistent sleep time at 60 mg, po administered two consecutive nights 90 mins prior to sleep by polysomnography; type: functional
[32] = system: Homo sapiens; assay: Effect on sleep parameter in insomnia patient assessed as wake after sleep onset time at 60 mg, po administered two consecutive nights 90 mins prior to sleep by polysomnography; type: functional
[33] = system: Homo sapiens; assay: Effect on sleep parameter in insomnia patient assessed as total sleep time at 60 mg, po administered two consecutive nights 90 mins prior to sleep by polysomnography; type: functional
[34] = Half life in human plasma; type: ADME, organism-based
[35] = biological target: T2, Orexin receptor type 2; assay: Binding affinity to OX2R (unknown origin)

## Cc1nc(C(=O)N2CCCC[C@H]2CNC(=O)c2cccc3occc23)c(-c2ccc(F)cc2)s1 (stereo in doubt; form 2) [SB-649868]
[1]
  t1/2(app): 39 h

## Cc1ccc(-c2ncccn2)c(C(=O)N2C[C@H](COc3ccc(F)cn3)CC[C@H]2C)c1 [FILOREXANT]
[2]
  Activity: 3 mg/kg
[3]
  IC50: 11 nM
[4]
  fraction unbound: 0.025
[5]
  Ki: 2.2 nM
[6]
  fraction unbound: 0.05
[7]
  fraction unbound: 0.06
[8]
  Occ90: 142 nM
[9]
  clearance: 67 mL/min/kg
[10]
  half-life: 0.5 h
[11]
  clearance: 5.8 mL/min/kg
[12]
  half-life: 2.3 h
[13]
  bioavailability: 25%
[14]
  bioavailability: 26%
[15]
  Activity: 0.25 mg/kg
[16]
  IC50: 11 nM
[17]
  Kp: 0.04
[18]
  Kp: 1.1

## Cc1nc(C(=O)N2CCCC[C@H]2CNC(=O)c2cccc3occc23)c(-c2ccc(F)cc2)s1 (stereo in doubt; form 1) [SB-649868]
[19]
  Drug metabolism: 2 %ID
[20]
  half-life: 5 h
[21]
  Drug metabolism: 11 %ID
[22]
  Activity: 4.7%
[23]
  Time: -26.1 min
[24]
  Time: 3.2 min
[25]
  Time: 22.4 min
[26]
  Activity: 10.4%
[27]
  Time: -33 min
[28]
  Time: -18.4 min
[29]
  Time: 49.7 min
[30]
  Activity: 14.6%
[31]
  Time: -43.7 min
[32]
  Time: -29 min
[33]
  Time: 69.8 min
[34]
  half-life: 4 h

## Cc1nc(C(=O)N2CCCCC2CCOc2ccc(F)cc2)c(-c2ccccc2)s1 (stereo unspecified)
[35]
  Ki: 4 nM
[5]
  Ki: 8 nM
